These results are taken from ChEMBL document CHEMBL1148756, “Discovery of 3,3'-(2,4-diaminopteridine-6,7-diyl)diphenol as an isozyme-selective inhibitor of PI3K for the treatment of ischemia reperfusion injury associated with myocardial infarction” (J Med Chem, 2007).

The target in series [1] is Phosphatidylinositol 4,5-bisphosphate 3-kinase catalytic subunit gamma isoform (Homo sapiens, UniProt P48736). The experiment in a line: Inhibition of recombinant PI3Kgamma. In outline: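 Luminescence kinase assay with recombinant PI3K p120 gamma (250-500 ng/well), ambient temperature, in 20 mM Tris pH 7.4, 4 mM MgCl2, 10 mM NaCl, 50 µM PIP2 substrate. Compound added in DMSO at 100 to 0.001 µM final. ATP added from a 3 µM stock. Stopped after 90 min with Kinase-Glo and read by luminescence. IC50 from nonlinear curve fit.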

Series [2] in a line: Clearance in Sprague-Dawley rat at 5.0 mg/kg, iv. The format is ADME, organism-based. To be noted: in vivo. More on the design: dose 5 mg/kg, route intravenous. In outline:
(§1)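 Male Sprague-Dawley rats (200-250 g, N = 5 per dose) were given a single iv tail bolus of 0.5 or 5 mg/kg in aqueous 9.5% Captisol. Jugular-catheter blood was drawn at 5, 15, 30 min and 1, 2, 4, 6, 8, 24 h. Plasma was acetonitrile-extracted and quantified by LC/MS/MS (calibration 1-10 000 ng/mL). Parameters were derived noncompartmentally, with CL = dose/AUC(0-inf) and Vdss = CL × MRT.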

For series [3], the target named is Serine/threonine-protein kinase mTOR (Homo sapiens) (UniProt P42345). The experiment in a line: Inhibition of VEGF-induced phosphorylation of mTOR at 10 uM. The method, boiled down:
(§2)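 HUVECs (passage 2-4) were serum-starved for 4 h in EBM-2, then exposed for 10 min to 20 ng/mL recombinant human VEGF with or without 10 µM compound in DMSO. Cells were PBS-rinsed and lysed in RIPA, and lysates were normalized by BCA. Samples were screened externally by Western-blot-based antibody panels covering 73 phosphorylated kinases.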

A short description of series [4]: Volume of distribution at steady state in Sprague-Dawley rat at 0.5 mg/kg, iv. It counts as ADME, organism-based. More on the design: dose 0.5 mg/kg, route intravenous. The note with it: in vivo, read-out: Vdss. In outline: as §1
Series [5] is described as follows: Plasma concentration in Sprague-Dawley rat at 5.0 mg/kg, iv. The format is ADME, organism-based. More on the design: dose 5 mg/kg, route intravenous. In outline:
as §1

Series [6] is described as follows: Clearance in Sprague-Dawley rat at 0.5 mg/kg, iv. The format is ADME, organism-based. Set-up: dose 0.5 mg/kg, route intravenous. The note with it: in vivo. The method, boiled down: as §1
Series [7] in a line: Half life in Sprague-Dawley rat at 0.5 mg/kg, iv. The note with it: in vivo. Set-up: dose 0.5 mg/kg, route intravenous. It counts as ADME, organism-based. In outline:
as §1

The nature of series [8]: Half life in Sprague-Dawley rat at 5.0 mg/kg, iv. Set-up: dose 5 mg/kg, route intravenous. To be noted: in vivo. The format is ADME, organism-based. The method, boiled down: as §1
The nature of series [9]: Cmax in Sprague-Dawley rat at 5.0 mg/kg, iv. The format is ADME, organism-based. More on the design: dose 5 mg/kg, route intravenous. To be noted: in vivo. In outline: as §1
For series [10], the system named is HUVEC. The experiment in a line: Inhibition of VEGF-induced VE-cadherin phosphorylation in HUVEC cells by Western blot at 10 uM. The note with it: Homo sapiens. It counts as cell-based. In outline: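 Serum-starved HUVECs were pretreated for 15 min with compound (0.125-10 µM) or vehicle, then given 20 ng/mL recombinant VEGF for 5 min. RIPA lysates were loaded at equal protein (BCA, with β-actin as loading control) on SDS-PAGE. Blots were probed for phospho-VE-cadherin, stripped, and reprobed for total VE-cadherin.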
For orientation: Immunoblotting shows a protein as a band on a membrane.

A short description of series [11]: Volume of distribution at steady state in Sprague-Dawley rat at 5.0 mg/kg, iv. The format is ADME, organism-based. More on the design: dose 5 mg/kg, route intravenous. The note with it: in vivo, read-out: Vdss. In outline:
as §1

The nature of series [12]: AUC (0 to infinity) in Sprague-Dawley rat at 5.0 mg/kg, iv. It counts as ADME, organism-based. More on the design: time infinity, dose 5 mg/kg, route intravenous. The note with it: plasma. In outline: (§3)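 Male Sprague-Dawley rats (200-250 g, N = 5 per dose) given a single iv tail bolus in aqueous 9.5% Captisol. Serial plasma was taken via jugular catheter from 5 min to 24 h. Samples were acetonitrile-extracted with internal standard and quantified by LC/MS/MS (calibration 1-10 000 ng/mL). AUC(0-inf) came from noncompartmental analysis.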

Series [13] can be described thus: AUC (0 to infinity) in Sprague-Dawley rat at 0.5 mg/kg, iv. More on the design: time infinity, dose 0.5 mg/kg, route intravenous. The note with it: plasma. The format is ADME, organism-based. The method, boiled down: as §3
Series [14] is described as follows: Cmax in Sprague-Dawley rat at 0.5 mg/kg, iv. The format is ADME, organism-based. More on the design: dose 0.5 mg/kg, route intravenous. The note with it: in vivo. In outline: as §1
Series [15] addresses RAC-alpha serine/threonine-protein kinase (Homo sapiens) (UniProt P31749). The experiment in a line: Inhibition of FGF-induced AKT phosphorylation in HUVEC cells by Western blot at 10 uM. It counts as cell-based. The method, boiled down: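 Serum-starved HUVECs were pretreated for 15 min with compound (0.125-10 µM) or vehicle, then stimulated for 5 min with 20 ng/mL recombinant bFGF. Cells were lysed in RIPA, protein was normalized by BCA, and lysates were run on SDS-PAGE. Blots were probed for phospho-Akt, stripped, and reprobed for total Akt.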

In series [16] the target is Ribosomal protein S6 kinase beta-1 (Homo sapiens) (UniProt P23443). The experiment in a line: Inhibition of VEGF-induced phosphorylation of p70S6 at 10 uM. The method, boiled down: as §2
Series [17] is described as follows: Plasma concentration in Sprague-Dawley rat at 0.5 mg/kg, iv. It counts as ADME, organism-based. Set-up: dose 0.5 mg/kg, route intravenous. The method, boiled down: as §1

Activity calls are given as the source filed them. The rule behind the calls is not given here.

Chain of Ribosomal protein S6 kinase beta-1 (Homo sapiens) (P23443 whole entry, looked up): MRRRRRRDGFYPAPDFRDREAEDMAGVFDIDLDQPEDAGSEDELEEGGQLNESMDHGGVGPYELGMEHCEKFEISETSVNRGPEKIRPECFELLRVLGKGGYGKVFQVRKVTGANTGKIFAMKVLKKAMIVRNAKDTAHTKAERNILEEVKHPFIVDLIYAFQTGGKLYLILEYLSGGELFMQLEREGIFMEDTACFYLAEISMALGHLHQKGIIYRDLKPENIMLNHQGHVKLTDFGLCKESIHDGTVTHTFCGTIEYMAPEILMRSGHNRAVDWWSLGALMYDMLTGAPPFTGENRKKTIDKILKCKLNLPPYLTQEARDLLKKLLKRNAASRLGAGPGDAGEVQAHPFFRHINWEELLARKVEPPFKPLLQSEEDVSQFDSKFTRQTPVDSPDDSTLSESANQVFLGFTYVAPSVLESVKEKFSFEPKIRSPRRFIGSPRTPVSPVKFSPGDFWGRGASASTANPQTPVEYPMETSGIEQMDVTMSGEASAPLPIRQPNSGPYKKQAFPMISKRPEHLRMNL
Chain of RAC-alpha serine/threonine-protein kinase (Homo sapiens) (P31749 whole entry): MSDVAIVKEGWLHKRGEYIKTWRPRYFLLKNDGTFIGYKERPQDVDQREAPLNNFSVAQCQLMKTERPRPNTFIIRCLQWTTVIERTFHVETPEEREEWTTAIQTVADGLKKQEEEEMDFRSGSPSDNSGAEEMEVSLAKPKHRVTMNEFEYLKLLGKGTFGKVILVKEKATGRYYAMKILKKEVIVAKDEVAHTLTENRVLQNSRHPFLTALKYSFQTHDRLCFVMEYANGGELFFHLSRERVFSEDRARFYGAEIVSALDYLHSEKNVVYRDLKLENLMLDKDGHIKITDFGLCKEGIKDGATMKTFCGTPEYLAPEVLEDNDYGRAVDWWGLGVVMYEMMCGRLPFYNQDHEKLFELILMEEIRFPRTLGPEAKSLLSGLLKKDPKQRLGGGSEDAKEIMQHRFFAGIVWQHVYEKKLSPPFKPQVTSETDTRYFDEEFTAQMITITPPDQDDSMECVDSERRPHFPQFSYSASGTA

Broadly, the IC50 is the concentration that inhibits the measured activity by half. Consider `Nc1nc(N)c2nc(-c3ccc(O)c(O)c3)cnc2n1`, for which the IC50 in series [1] amounted to 0.195 µM.

For the molecule `Nc1ccc2nc(-c3ccc(O)cc3)c(-c3ccc(O)cc3)nc2n1`, the outcome in series [1] was inactive.

Turning to `CCN(CC)CCOc1cccc(-c2nc3nc(N)nc(N)c3nc2-c2cccc(OCCN(CC)CC)c2)c1`, in [1], the outcome was inactive.

On to `Nc1nc(N)c2nc(-c3cccc(OCC(O)CO)c3)c(-c3cccc(OCC(O)CO)c3)nc2n1` (stereo unspecified), for which the concentration for half-maximal inhibition (IC50) in series [1] was 32.7 µM.

With `Nc1ccc2nc(-c3ccc(O)c(O)c3)c(-c3ccc(O)c(O)c3)nc2n1`, the result in series [1] was inactive.

Consider `COc1cccc(-c2nc3nc(N)nc(N)c3nc2-c2cccc(OC)c2)c1`, for which the IC50 in series [1] was determined as 12.6 µM.

In the case of `CCOP(=O)(OCC)Oc1cccc(-c2nc3nc(N)nc(N)c3nc2-c2cccc(OP(=O)(OCC)OCC)c2)c1`, the result in series [1] was inactive.

With `Nc1ncnc2nc(-c3ccc(O)cc3)c(-c3ccc(O)cc3)nc12`, the half-maximal inhibitory concentration (IC50) in series [1] was determined as 4 µM.

As for `Nc1ncnc2nc(-c3cccc(O)c3)c(-c3cccc(O)c3)nc12`, the half-inhibitory concentration (IC50) in series [1] amounted to 4 µM.

Turning to `Nc1ccc2nc(-c3cccc(O)c3)c(-c3cccc(O)c3)nc2c1`, the IC50 in series [1] is 17 µM.

For `Nc1nc(N)c2nc(-c3ccc(O)cc3)c(-c3ccc(O)cc3)nc2n1`, in [1], the IC50 is 2.7 µM.

For `Nc1ncnc2ncc(-c3ccc(O)c(O)c3)nc12`, in series [1], the concentration for half-maximal inhibition (IC50) was determined as 1.3 µM.

Regarding `Nc1cncc2nc(-c3cccc(O)c3)c(-c3cccc(O)c3)nc12`, the outcome in [1] was inactive.

In the case of `Nc1nc(N)c2ncc(-c3ccc(O)cc3)nc2n1`, in series [1], the half-inhibitory concentration (IC50) was determined as 4.7 µM.

For the molecule `Nc1cncc2nc(-c3ccc(O)cc3)c(-c3ccc(O)cc3)nc12`, in [1], the outcome was inactive.

For the molecule `Nc1nc(N)c2ncc(-c3ccc(O)c(O)c3)nc2n1`, the half-maximal inhibitory concentration (IC50) in series [1] was 5.9 µM.

As to `Nc1nc(N)c2ncc(-c3cccc(O)c3)nc2n1`, in series [1], the IC50 worked out at 3 µM.

In the case of `Oc1cccc(-c2nc3nc(NCCCN4CCOCC4)nc(NCCCN4CCOCC4)c3nc2-c2cccc(O)c2)c1`, the outcome in [1] was inactive.

In the case of `Oc1cccc(-c2nc3nc(O)nc(O)c3nc2-c2cccc(O)c2)c1`, the IC50 in series [1] was determined as 46 µM.

Consider `Nc1nc(N)c2nc(-c3ccc(O)cc3)cnc2n1`, for which the concentration for half-maximal inhibition (IC50) in [1] came out at 1.2 µM.

Turning to `Nc1ccc2nc(-c3cccc(O)c3)c(-c3cccc(O)c3)nc2n1`, the result in series [1] was inactive.

Consider `Nc1nc(N)c2nc(-c3ccccc3)c(-c3ccccc3)nc2n1`, for which the IC50 in [1] was determined as 8.5 µM.

As for `Oc1cccc(-c2nc3cncnc3nc2-c2cccc(O)c2)c1`, the IC50 in [1] was determined as 9 µM.

As for `Nc1ncnc2nc(-c3ccc(O)c(O)c3)cnc12`, the half-maximal inhibitory concentration (IC50) in series [1] came to 5.1 µM.

Usually clearance stands for a measure of how efficiently the substance is removed, as volume per time. The low end stands for inefficient removal, the high end for efficient removal. In general, half-life refers to how long it takes for the measured level to halve. Low readings indicate fast loss, high ones slow loss. A word on the Cmax: it is the peak of the concentration-time curve. One may read the AUC(0-inf) as the area under the concentration-time curve extrapolated to infinity. The low end stands for low exposure, the high end for high exposure. `Nc1nc(N)c2nc(-c3cccc(O)c3)c(-c3cccc(O)c3)nc2n1` [TG100-115]: the clearance was 66 mL/min/kg in [2] and 71 mL/min/kg in series [6]. Moreover, the result in [3], in series [10] and in series [16] was Active. Further, the Vd in [4] stood at 2.3 L/kg; in [11] it was 4.4 L/kg. For the same molecule, the results for the C0 in series [5] and in series [17] were 7730 ng/mL and 713 ng/mL, respectively. For the same molecule, the half-life is 24 min in series [7] and 48 min in series [8]. Also, the peak concentration (Cmax) in series [9] amounted to 3330 ng/mL; in [14], 363 ng/mL. For the same molecule, the AUC(0-inf) was determined as 1380 ng·h/mL in series [12] and 124 ng·h/mL in series [13]. In addition, the Activity entry in series [15] was “Dose-dependent effect”.

With `Nc1nc(NCCCN2CCOCC2)c2nc(-c3cccc(O)c3)c(-c3cccc(O)c3)nc2n1`, the IC50 in [1] worked out at 51 µM.
